Published values collected from several papers.
Lines come from different studies, so protocols differ.
Target: Mitogen-activated protein kinase kinase kinase 12 (MAP3K12, Homo sapiens, UniProt Q12852)
Residues used in one study (Q12852 1-859): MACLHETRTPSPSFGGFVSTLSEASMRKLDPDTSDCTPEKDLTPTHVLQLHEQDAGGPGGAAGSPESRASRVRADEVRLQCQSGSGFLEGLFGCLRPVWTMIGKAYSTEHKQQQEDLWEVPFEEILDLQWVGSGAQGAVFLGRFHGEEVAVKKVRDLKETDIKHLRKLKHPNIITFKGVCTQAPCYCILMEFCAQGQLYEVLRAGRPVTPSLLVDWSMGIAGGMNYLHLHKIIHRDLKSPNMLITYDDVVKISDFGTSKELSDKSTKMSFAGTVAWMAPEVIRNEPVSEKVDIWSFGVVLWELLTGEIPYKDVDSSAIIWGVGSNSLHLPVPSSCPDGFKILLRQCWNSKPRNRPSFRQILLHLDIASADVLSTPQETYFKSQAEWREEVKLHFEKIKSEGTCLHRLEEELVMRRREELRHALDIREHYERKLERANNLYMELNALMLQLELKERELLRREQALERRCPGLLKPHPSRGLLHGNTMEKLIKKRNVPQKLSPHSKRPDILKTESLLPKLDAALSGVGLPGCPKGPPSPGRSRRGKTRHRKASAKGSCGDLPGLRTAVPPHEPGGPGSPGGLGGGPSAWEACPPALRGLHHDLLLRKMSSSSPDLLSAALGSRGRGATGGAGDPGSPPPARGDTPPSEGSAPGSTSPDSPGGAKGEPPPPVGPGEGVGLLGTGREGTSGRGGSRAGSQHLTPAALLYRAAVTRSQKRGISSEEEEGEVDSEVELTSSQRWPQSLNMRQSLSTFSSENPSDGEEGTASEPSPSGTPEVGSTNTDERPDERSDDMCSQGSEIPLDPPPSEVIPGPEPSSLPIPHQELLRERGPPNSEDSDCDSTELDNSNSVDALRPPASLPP

O=C(c1ccc(Nc2ncc(Cl)c(-c3cc4ccccc4s3)n2)cc1)N1CCC(N2CCCC2)CC1
remaining binding (binding, competition with immobilised ligand; 1 µM): 6.9%

O=C(Nc1c[nH]nc1C(=O)NC1CCNCC1)c1cc(F)cc(F)c1
remaining binding (binding, competition with immobilised ligand; 1 µM): 88%

O=C(Nc1cnc(Oc2ccc(F)cc2)nc1)N1CCc2ncccc2[C@@H]1c1ccc(F)cc1
remaining binding (cell-free assay, competition with immobilised ligand; 1 µM): 100%

Cc1cnc(Nc2ccc(C(=O)N3CCC(N4CCCC4)CC3)cc2)nc1-c1cc2ccccc2s1
remaining binding (binding, competition with immobilised ligand; 1 µM): 8.3%

CC1CCCN1c1nccc(-c2cnn3ncccc23)n1 (centres unmarked)
remaining binding (binding; 1 µM): 100%

CNCc1ccccc1-c1csc([C@H](C)Nc2nc(C)nc3cc(OC)c(OC)cc23)c1
remaining binding (cell-free assay, competition with immobilised ligand; 1 µM): 97%

c1cnn2ncc(-c3ccnc(N4CCC45COC5)n3)c2c1
remaining binding (binding; 1 µM): 74%

O=C(N1CCS(=O)(=O)CC1)N1C[C@H](c2ccc(OC(F)(F)F)cc2)C[C@H](c2nc(C3CC3)no2)C1
remaining binding (cell-free assay, competition with immobilised ligand; 1 µM): 0%

CNC(=O)[C@@H]1CC[C@@H](n2c(-c3ccc4cnccc4c3)nc3ccc(C(=O)NCc4cccc(C(N)=O)c4)cc32)C1
remaining binding (binding, competition with immobilised ligand; 1 µM): 100%

C[C@@H]1CN(c2cc(-c3n[nH]c4ccc(OC5(C)CC5)cc34)ncn2)C[C@H](C)O1
remaining binding (cell-free assay, competition with immobilised ligand; 0.1 µM): 82%

CN(CCCC(F)(F)F)c1nccc(-c2cnn3ncccc23)n1
remaining binding (binding; 1 µM): 100%

Nc1ncc2c(n1)-c1c([nH]c3ccc(C#CC4CC4)cc13)CCCC2
remaining binding (binding, competition with immobilised ligand; 1 µM): 93%

CN(C)c1ncc(F)c(-c2cnn3ncccc23)n1
remaining binding (binding; 1 µM): 72%

c1cncc(-c2cccc(Nc3nccc(NC4CCCCC4)n3)c2)c1
remaining binding (binding, competition with immobilised ligand; 10 µM): 67%

COc1cnc(Nc2cccc(S(N)(=O)=O)c2)nc1N1CCN(c2ccccc2)C(=O)C1
remaining binding (binding, competition with immobilised ligand; 1 µM): 82%

O=C(c1ccc(Nc2ncc(Cl)c(-c3ccc(Cl)s3)n2)cc1)N1CCC(N2CCCC2)CC1
remaining binding (binding, competition with immobilised ligand; 1 µM): 7.8%

CN(C)c1nccc(-c2cnn3ncccc23)n1
remaining binding (binding; 1 µM): 98%

FC(F)(F)c1ccc2c(c1)nc(-c1cccnc1)n2C1CC1
remaining binding (cell-free assay, competition with immobilised ligand; 1 µM): 100%

C[C@H]1CCN(c2nccc(-c3cnn4ncccc34)n2)C1
remaining binding (binding; 1 µM): 100%

O=C(NS(=O)(=O)c1ccc(NCC2CCOCC2)c([N+](=O)[O-])c1)c1ccc(N2CCN(Cc3ccc(C(F)(F)F)cc3-c3ccc(Cl)cc3)CC2)cc1Oc1cnc2[nH]ccc2c1
remaining binding (cell-free assay, competition with immobilised ligand; 1 µM): 100%
